The source made the active and inactive calls. The rule behind the calls is not given here.
Legend:
[1] = molecular target: Prolyl endopeptidase FAP (Homo sapiens) (UniProt Q12884); test: Inhibition at human recombinant FAPalpha at 100 uM
Outline: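 Recombinant human FAPα diluted in PBS with 1 mg/mL BSA. Setup as for cell extracts: inhibitor preincubated 5–10 min at room temperature, then Z-Gly-Pro-AMC at 10 μM final. AMC fluorescence (ex/em 360/460 nm) recorded for 30 min at 37 °C.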

[2] = molecular target: Dipeptidyl peptidase 4 (Homo sapiens) (UniProt P27487); test: Inhibition DPP4 in human HCEC cell extracts using Gly-Pro-AMC substrate at 100 uM incubated for 30 mins by fluorimetric assay
Outline: (§1)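 Cells grown to confluence in DMEM with 4.5 g/L glucose (10% FCS for HCEC, 5% FCS for glioblastoma lines), then lysed in PBS with 0.1% Triton X-100. Inhibitor (methanol stock diluted in water) preincubated 5–10 min at room temperature in duplicate wells. Gly-Pro-AMC added at 10 μM final; fluorescence increase (ex/em 360/460 nm) read for 30 min at 37 °C.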

[3] = molecular target: Dipeptidyl peptidase 4 (Homo sapiens) (UniProt P27487); test: Inhibition DPP4 in human LN18 cell extracts using Gly-Pro-AMC substrate at 100 uM incubated for 30 mins by fluorimetric assay; outline: as §1
[4] = molecular target: Dipeptidyl peptidase 4 (Homo sapiens) (UniProt P27487); test: Inhibition DPP4 in human LNZ308 cell extracts using Gly-Pro-AMC substrate at 100 uM incubated for 30 mins by fluorimetric assay; outline: as §1
[5] = molecular target: Dipeptidyl peptidase 4 (Homo sapiens) (UniProt P27487); test: Inhibition DPP4 in human LN229 cell extracts using Gly-Pro-AMC substrate at 100 uM incubated for 30 mins by fluorimetric assay; outline: as §1
[6] = molecular target: T1, Prolyl endopeptidase (Homo sapiens) (UniProt P48147); test: Inhibition of POP in intact human LNZ308 cells using Cbz-Gly-Pro-AMC substrate at 100 uM incubated for 30 mins by fluorimetric assay; assay type: cell-based
T1 sequence (whole entry): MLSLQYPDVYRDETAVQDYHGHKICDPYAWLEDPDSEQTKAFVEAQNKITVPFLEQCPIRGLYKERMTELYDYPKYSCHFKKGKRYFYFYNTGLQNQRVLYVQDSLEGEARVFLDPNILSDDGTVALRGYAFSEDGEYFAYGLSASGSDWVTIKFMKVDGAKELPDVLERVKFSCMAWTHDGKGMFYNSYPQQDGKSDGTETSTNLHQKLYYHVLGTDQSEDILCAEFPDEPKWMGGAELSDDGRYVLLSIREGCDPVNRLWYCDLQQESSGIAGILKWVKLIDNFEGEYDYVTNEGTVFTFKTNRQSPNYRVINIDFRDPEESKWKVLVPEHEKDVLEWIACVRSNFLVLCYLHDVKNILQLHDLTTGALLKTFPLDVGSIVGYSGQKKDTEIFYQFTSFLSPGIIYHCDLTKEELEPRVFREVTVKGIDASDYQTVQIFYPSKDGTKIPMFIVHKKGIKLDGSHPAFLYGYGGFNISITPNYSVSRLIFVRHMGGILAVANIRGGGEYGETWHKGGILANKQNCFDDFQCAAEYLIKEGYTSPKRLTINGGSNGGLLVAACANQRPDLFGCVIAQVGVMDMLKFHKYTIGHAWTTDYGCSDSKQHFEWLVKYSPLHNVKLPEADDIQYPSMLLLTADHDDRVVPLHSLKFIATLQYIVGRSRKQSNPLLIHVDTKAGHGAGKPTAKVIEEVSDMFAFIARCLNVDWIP
Outline: (§2)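 Intact confluent monolayers kept in PBS pH 7.2–7.4 without detergent, in duplicate wells. Inhibitor added 5–10 min at room temperature before Z-Gly-Pro-AMC at 10 μM final. Fluorescence increase (ex/em 360/460 nm) followed for 30 min at 37 °C. IC50 obtained by plotting residual activity against inhibitor concentration.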

[7] = molecular target: T1, Prolyl endopeptidase (Homo sapiens); test: Inhibition of POP in intact human HCEC cells using Cbz-Gly-Pro-AMC substrate at 100 uM incubated for 30 mins by fluorimetric assay; assay type: cell-based; outline: as §2
[8] = molecular target: T1, Prolyl endopeptidase (Homo sapiens); test: Inhibition of POP in intact human LN18 cells using Cbz-Gly-Pro-AMC substrate at 100 uM incubated for 30 mins by fluorimetric assay; assay type: cell-based; outline: as §2
[9] = molecular target: T1, Prolyl endopeptidase (Homo sapiens); test: Inhibition of POP in intact human LN229 cells using Cbz-Gly-Pro-AMC substrate at 100 uM incubated for 30 mins by fluorimetric assay; assay type: cell-based; outline: as §2
[10] = molecular target: T1, Prolyl endopeptidase (Homo sapiens); test: Inhibition of POP in human LNZ308 cell extracts using Cbz-Gly-Pro-AMC substrate at 100 uM incubated for 30 mins by fluorimetric assay
Outline: (§3)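 Confluent monolayers (DMEM, 4.5 g/L glucose; 10% FCS for HCEC, 5% FCS for LN18/LN229/LNZ308) lysed in PBS containing 0.1% Triton X-100. Inhibitor preincubated 5–10 min at room temperature in duplicate wells. Z-Gly-Pro-AMC added at 10 μM final; fluorescence (ex/em 360/460 nm) recorded over 30 min at 37 °C. IC50 taken from residual activity plotted against decreasing inhibitor concentrations.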

[11] = molecular target: T1, Prolyl endopeptidase (Homo sapiens); test: Inhibition of POP in human LN229 cell extracts using Cbz-Gly-Pro-AMC substrate at 100 uM incubated for 30 mins by fluorimetric assay; outline: as §3
[12] = molecular target: T1, Prolyl endopeptidase (Homo sapiens); test: Inhibition of POP in human LN18 cell extracts using Cbz-Gly-Pro-AMC substrate at 100 uM incubated for 30 mins by fluorimetric assay; outline: as §3
[13] = molecular target: T1, Prolyl endopeptidase (Homo sapiens); test: Inhibition of POP in human HCEC cell extracts using Cbz-Gly-Pro-AMC substrate at 100 uM incubated for 30 mins by fluorimetric assay; outline: as §3

Sequence of Dipeptidyl peptidase 4 (Homo sapiens) (P27487 whole entry, looked up): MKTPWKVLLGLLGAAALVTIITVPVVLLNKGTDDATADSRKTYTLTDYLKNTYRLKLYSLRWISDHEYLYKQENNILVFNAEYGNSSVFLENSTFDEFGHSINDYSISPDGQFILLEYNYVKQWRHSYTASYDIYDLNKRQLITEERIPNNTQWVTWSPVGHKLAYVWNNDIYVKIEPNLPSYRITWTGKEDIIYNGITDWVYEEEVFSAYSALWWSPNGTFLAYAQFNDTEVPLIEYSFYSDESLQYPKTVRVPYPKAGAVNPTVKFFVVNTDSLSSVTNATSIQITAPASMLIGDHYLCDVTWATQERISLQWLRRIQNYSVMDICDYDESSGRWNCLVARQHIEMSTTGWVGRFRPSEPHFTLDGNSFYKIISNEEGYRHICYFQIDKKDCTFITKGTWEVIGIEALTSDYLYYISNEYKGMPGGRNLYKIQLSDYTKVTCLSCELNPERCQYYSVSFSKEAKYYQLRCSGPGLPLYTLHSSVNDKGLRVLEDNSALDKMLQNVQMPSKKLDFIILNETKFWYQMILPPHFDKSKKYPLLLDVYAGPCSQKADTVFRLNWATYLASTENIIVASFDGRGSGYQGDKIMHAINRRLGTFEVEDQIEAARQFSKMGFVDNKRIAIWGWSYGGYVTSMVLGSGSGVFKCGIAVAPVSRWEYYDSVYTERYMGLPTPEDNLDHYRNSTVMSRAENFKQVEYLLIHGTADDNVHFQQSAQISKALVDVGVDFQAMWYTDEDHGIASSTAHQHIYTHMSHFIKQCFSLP
Sequence of Prolyl endopeptidase FAP (Homo sapiens) (Q12884 whole entry): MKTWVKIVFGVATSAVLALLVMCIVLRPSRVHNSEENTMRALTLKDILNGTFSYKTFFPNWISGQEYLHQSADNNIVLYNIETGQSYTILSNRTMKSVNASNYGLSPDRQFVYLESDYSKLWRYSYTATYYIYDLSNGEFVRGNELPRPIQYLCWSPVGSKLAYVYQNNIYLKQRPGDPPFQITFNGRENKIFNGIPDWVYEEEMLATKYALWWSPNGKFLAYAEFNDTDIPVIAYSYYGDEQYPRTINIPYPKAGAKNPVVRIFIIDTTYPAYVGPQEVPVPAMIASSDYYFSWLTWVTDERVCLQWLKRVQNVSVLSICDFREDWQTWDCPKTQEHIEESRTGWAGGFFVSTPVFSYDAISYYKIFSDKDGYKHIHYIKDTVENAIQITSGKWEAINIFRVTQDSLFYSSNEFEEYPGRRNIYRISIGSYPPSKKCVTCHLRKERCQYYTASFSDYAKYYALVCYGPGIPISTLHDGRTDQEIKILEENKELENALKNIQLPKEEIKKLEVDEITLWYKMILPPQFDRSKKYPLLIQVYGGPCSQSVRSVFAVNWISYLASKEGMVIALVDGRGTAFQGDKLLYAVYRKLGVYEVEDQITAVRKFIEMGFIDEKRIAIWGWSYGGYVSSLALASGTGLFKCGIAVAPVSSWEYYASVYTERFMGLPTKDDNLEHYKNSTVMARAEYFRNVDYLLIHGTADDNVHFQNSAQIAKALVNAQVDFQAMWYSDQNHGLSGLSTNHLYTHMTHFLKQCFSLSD

| Compound | inhibition [1] [%] | inhibition [2] | inhibition [3] | inhibition [4] | inhibition [5] | inhibition [6] | inhibition [7] | inhibition [8] | inhibition [9] | inhibition [10] [%] | inhibition [11] [%] | inhibition [12] [%] | inhibition [13] [%] |
| --- | --- | --- | --- | --- | --- | --- | --- | --- | --- | --- | --- | --- | --- |
| O=C(c1cccc2c1C(=O)N(Cc1ccccc1)C2)N1CCCC1 | 11 | inactive | inactive | inactive | inactive |  |  |  |  |  |  |  |  |
| O=C(NCc1ccccc1)c1ccccc1C(=O)N1CCCC1 |  | inactive | inactive | inactive | inactive | > 50% | > 50% | > 50% | > 50% |  |  |  |  |
| N#C[C@@H]1CCCN1C(=O)c1ccccc1C(=O)NCc1ccccc1 | 34 | inactive | inactive | inactive | inactive |  |  |  |  |  |  |  |  |
| O=C(NCc1ccccc1)c1ccccc1C(=O)N1CCCCC1 |  | inactive | inactive | inactive | inactive | inactive | inactive | inactive | inactive | > 50 | > 50 | > 50 | > 50 |
| N#C[C@@H]1CCCN1C(=O)c1cccc2c1C(=O)N(Cc1ccccc1)C2 | 28 | inactive | inactive | inactive | inactive |  |  |  |  |  |  |  |  |
